As usually defined, the EC90 is the point of the concentration-response curve where the effect stands at 90%. The Cmax is the highest concentration seen after dosing. As a reminder, the AUC is the area under the concentration-time curve, a measure of exposure. A lower AUC goes with less exposure. For orientation: bioavailability means dose-corrected exposure relative to a reference, in per cent. Broadly, the clearance is a measure of how efficiently the substance is removed, as volume per time. Broadly, the half-life is the time in which the quantity being followed falls by half.

Experimental findings from ChEMBL document CHEMBL4177770, “Discovery of MK-6169, a Potent Pan-Genotype Hepatitis C Virus NS5A Inhibitor with Optimized Activity against Common Resistance-Associated Substitutions” (J Med Chem, 2018) are described below.

Residue numbers refer to the chain shown, from its start.

The target of series [1] is T1, Nonstructural protein 5A (Hepatitis C virus) (UniProt Q5L478).
T1 sequence (whole entry): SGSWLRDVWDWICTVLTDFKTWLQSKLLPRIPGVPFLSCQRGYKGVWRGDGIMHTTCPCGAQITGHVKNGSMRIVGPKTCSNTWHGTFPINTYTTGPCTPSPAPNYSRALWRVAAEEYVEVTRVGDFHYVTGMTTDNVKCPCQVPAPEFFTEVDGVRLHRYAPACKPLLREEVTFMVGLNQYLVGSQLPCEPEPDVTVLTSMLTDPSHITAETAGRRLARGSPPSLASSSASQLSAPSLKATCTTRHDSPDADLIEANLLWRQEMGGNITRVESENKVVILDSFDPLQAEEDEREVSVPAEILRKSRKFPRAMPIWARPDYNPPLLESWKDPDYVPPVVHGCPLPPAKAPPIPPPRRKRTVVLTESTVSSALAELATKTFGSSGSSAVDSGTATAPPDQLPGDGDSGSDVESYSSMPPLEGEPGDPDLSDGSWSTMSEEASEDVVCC
Put plainly: Inhibition of NS5A in HCV genotype 1b infected in HuH7 replicon cells assessed as decrease in viral replication after 3 days by RT-PCR method. The following applies: Hepatitis C virus subtype 1b. It counts as cell-based. For orientation: Replicon systems follow genome replication, usually without infectious particles.

The target of series [2] is T1, Nonstructural protein 5A (Hepatitis C virus). Put plainly: Inhibition of NS5A L31V mutant in HCV genotype 1a infected in HuH7 replicon cells assessed as decrease in viral replication after 3 days by RT-PCR method. It counts as cell-based. Particulars: Hepatitis C virus subtype 1a.
For series [3], the system named is T2, Nonstructural protein 5A (Hepatitis C virus), Q5L478 [Y93H].
T2 sequence (whole entry): T1 sequence (whole entry) with Y93H
Put plainly: Inhibition of NS5A Y93H mutant in HCV genotype 1a infected in HuH7 replicon cells assessed as decrease in viral replication after 3 days by RT-PCR method. It counts as cell-based. Particulars: Hepatitis C virus subtype 1a.

For series [4], the target named is T1, Nonstructural protein 5A (Hepatitis C virus). Description: Inhibition of NS5A in HCV genotype 4a infected in HuH7 replicon cells assessed as decrease in viral replication after 3 days by RT-PCR method. The class given is cell-based. Particulars: Hepatitis C virus subtype 4a.
Series [5] shares this target. Put plainly: Inhibition of NS5A L31M mutant in HCV genotype 2b infected in HuH7 replicon cells assessed as decrease in viral replication after 3 days by RT-PCR method. The class given is cell-based. The following applies: Hepatitis C virus subtype 2b.
Series [6] shares this target. Put plainly: Inhibition of NS5A in HCV genotype 1a infected in HuH7 replicon cells assessed as decrease in viral replication after 3 days by RT-PCR method. The class given is cell-based. The following applies: Hepatitis C virus subtype 1a.
The target is the same in series [7]. Put plainly: Inhibition of NS5A in HCV genotype 3a infected in HuH7 replicon cells assessed as decrease in viral replication after 3 days by RT-PCR method. The class given is cell-based. The following applies: Hepatitis C virus subtype 3a.
Series [8] is described as follows: Cmax in Wistar Han rat at 10 mg/kg, po by LC/MS method. It counts as ADME, organism-based. The following applies: in vivo. Set-up: dose 10 mg/kg, route oral. Summed up:
(§1)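 Male Wistar Han rats, two per dosing group, dosed orally at 10 mg/kg in 10% TWEEN. Plasma was separated from collected blood by centrifugation and analysed by LC/MS.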

A short description of series [9]: AUC in Wistar Han rat at 10 mg/kg, po by LC/MS method. It counts as ADME, organism-based. The following applies: in vivo. Summed up: as §1
A short description of series [10]: Oral bioavailability in Wistar Han rat at 10 mg/kg by LC/MS method. The class given is ADME, organism-based. Particulars: in vivo. The method, boiled down: as §1
Series [11] is described as follows: Clearance in Wistar Han rat at 2 mg/kg, iv by LC/MS method. It counts as ADME, organism-based. Particulars: in vivo. Summed up: (§2)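 Male Wistar Han rats, two per group, dosed IV at 2 mg/kg in 60% PEG200. Plasma was obtained by centrifuging the blood, and compound concentrations were measured by LC/MS.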
A short description of series [12]: Half life in Wistar Han rat at 2 mg/kg, iv by LC/MS method. The class given is ADME, organism-based. The following applies: in vivo. Summed up:
as §2

The nature of series [13]: Drug level in Wistar Han rat at 10 mg/kg, po measured at 24 hrs by LC/MS method. It counts as ADME, organism-based. Particulars: in vivo, read-out: Drug uptake. Summed up:
as §1

Consider `CCCc1ccc([C@@H]2Oc3cc(-c4cnc([C@@H]5CCCN5C(=O)[C@@H](NC(=O)OC)C(C)C)[nH]4)cc(F)c3-c3cc4cc(-c5cnc([C@@H]6CCCN6C(=O)[C@@H](NC(=O)OC)[C@@H]6CCOC(C)(C)C6)[nH]5)ccc4n32)s1`, for which the EC90 was determined as 9 pM in [1]; 6 pM in series [2]; 78 pM in series [3]; 11 pM in series [4]; 84 pM in series [5]; 10 pM in series [6]. Also, the EC90 in series [7] amounted to 16 pM.

Turning to `COC(=O)N[C@H](C(=O)N1CCC[C@H]1c1ncc(-c2ccc3c(c2)cc2n3[C@H](c3ccc4c(c3)OCCC4)Oc3cc(-c4cnc([C@@H]5CCCN5C(=O)[C@@H](NC(=O)OC)C5CCOCC5)[nH]4)cc(F)c3-2)[nH]1)C(C)C`, the EC90 in series [1] amounted to 3 pM; in [2], 1 pM; in [3] it was 8 pM; in [4], 2 pM; in series [5], 5 pM; in [6], 2 pM. In addition, the concentration for an effect of 90% (EC90) in [7] is 3 pM. The peak level in series [8] (Cmax) was 10 nM. In series [9], this molecule had an AUC of 0.05 µM·h. The molecule also had a bioavailability in series [10] of 0.5%. For the same molecule, in [11], the clearance is 19 mL/min/kg. In addition, the half-life in series [12] was 1.9 h.

On to `COC(=O)N[C@H](C(=O)N1CCC[C@H]1c1ncc(-c2ccc3c(c2)cc2n3[C@H](c3ccc4c(c3)OCCN4C)Oc3cc(-c4cnc([C@@H]5CCCN5C(=O)[C@@H](NC(=O)OC)C5CCOCC5)[nH]4)cc(F)c3-2)[nH]1)C(C)C`, for which the EC90 in series [1] worked out at 7 pM; in series [3], 73 pM; in series [4] it was 9 pM; in series [5] it was 54 pM; in series [6], 71 pM; in series [7], 17 pM. This molecule yielded a maximum concentration (Cmax) in series [8] of 16 nM. In series [9], the AUC is 0.1 µM·h. The bioavailability in series [10] was determined as 0.8%. Moreover, in [13], the concentration at 24 h was 1 nM. The molecule further showed a clearance in series [11] of 13 mL/min/kg. For the same molecule, in [12], the half-life is 3.8 h.

Regarding `COC(=O)N[C@H](C(=O)N1CCC[C@H]1c1ncc(-c2cc(F)c3c(c2)O[C@@H](c2cnc(C(C)C)s2)n2c-3cc3cc(-c4cnc([C@@H]5CCCN5C(=O)[C@@H](NC(=O)OC)[C@@H]5CCOC(C)(C)C5)[nH]4)ccc32)[nH]1)C(C)C`, the EC90 came to 6 pM in series [1]; 4 pM in [2]; 329 pM in series [3]; 7 pM in [4]; 19 pM in [5]; 6 pM in series [6]. Moreover, the EC90 in series [7] is 38 pM.

For the molecule `COC(=O)N[C@H](C(=O)N1CCC[C@H]1c1ncc(-c2cc(F)c3c(c2)O[C@@H](c2nc4c(s2)CCC4)n2c-3cc3cc(-c4cnc([C@@H]5CCCN5C(=O)[C@@H](NC(=O)OC)[C@@H]5CCOC(C)(C)C5)[nH]4)ccc32)[nH]1)C(C)C`, the EC90 in series [1] was determined as 4 pM; in series [3] it was 590 pM; in series [4], 7 pM; in series [5] it was 174 pM; in series [6], 5 pM; in series [7], 13 pM.

In the case of `COC(=O)N[C@H](C(=O)N1CCC[C@H]1c1ncc(-c2cc(F)c3c(c2)O[C@@H](c2ccc4c(c2)O[C@@H](C)CC4)n2c-3cc3cc(-c4cnc([C@@H]5CCCN5C(=O)[C@@H](NC(=O)OC)[C@@H]5CCOC(C)(C)C5)[nH]4)ccc32)[nH]1)C(C)C`, the EC90 in series [1] was found to be 7 pM; in [2], 5 pM; in series [3], 348 pM; in [4], 8 pM; in [5], 102 pM; in [6] it was 5 pM. For the same molecule, the EC90 in series [7] is 8 pM.

Turning to `CC[C@@H]1CC([C@H](NC(=O)OC)C(=O)N2CCC[C@H]2c2ncc(-c3ccc4c(c3)cc3n4[C@H](c4ccc(C5CC5)s4)Oc4cc(-c5cnc([C@@H]6CCCN6C(=O)[C@@H](NC(=O)OC)C(C)C)[nH]5)cc(F)c4-3)[nH]2)C[C@H](CC)O1` (stereo not given in full), the 90% effect concentration (EC90) in series [3] came to 642 pM; in series [5], 2700 pM; in [6], 17 pM; in series [7], 62 pM.
